This note sets out measurements from ChEMBL document CHEMBL1125041, “New inhibitors of renin that contain novel phosphostatine Leu-Val replacements” (J Med Chem, 1990).

One assay has as its target T1, Renin (Homo sapiens, UniProt P00797).
T1 sequence (P00797 whole entry): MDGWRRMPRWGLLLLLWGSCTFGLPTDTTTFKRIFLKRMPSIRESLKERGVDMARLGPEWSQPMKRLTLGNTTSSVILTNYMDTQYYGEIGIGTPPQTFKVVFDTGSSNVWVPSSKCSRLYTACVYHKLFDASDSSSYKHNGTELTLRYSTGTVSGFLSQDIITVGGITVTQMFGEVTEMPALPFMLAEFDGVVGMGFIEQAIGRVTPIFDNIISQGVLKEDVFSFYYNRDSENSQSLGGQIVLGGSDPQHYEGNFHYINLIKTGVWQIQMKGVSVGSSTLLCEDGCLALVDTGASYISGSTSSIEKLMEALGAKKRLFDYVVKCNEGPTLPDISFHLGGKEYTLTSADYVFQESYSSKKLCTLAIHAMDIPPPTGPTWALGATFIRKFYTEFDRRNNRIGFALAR
Briefly: Inhibition of purified human renal renin at pH 6. The gist of the method:
(§1)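 Purified human renal renin enzyme assay at pH 6.0, following a previously described method. IC50 values were determined. Where IC50 exceeded 10^-6 M, no IC50 was determined and percent inhibition was reported at the stated concentration.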

For assay [1], the target named is T2, Cathepsin D (Bos taurus) (UniProt P80209).
T2 sequence (whole entry): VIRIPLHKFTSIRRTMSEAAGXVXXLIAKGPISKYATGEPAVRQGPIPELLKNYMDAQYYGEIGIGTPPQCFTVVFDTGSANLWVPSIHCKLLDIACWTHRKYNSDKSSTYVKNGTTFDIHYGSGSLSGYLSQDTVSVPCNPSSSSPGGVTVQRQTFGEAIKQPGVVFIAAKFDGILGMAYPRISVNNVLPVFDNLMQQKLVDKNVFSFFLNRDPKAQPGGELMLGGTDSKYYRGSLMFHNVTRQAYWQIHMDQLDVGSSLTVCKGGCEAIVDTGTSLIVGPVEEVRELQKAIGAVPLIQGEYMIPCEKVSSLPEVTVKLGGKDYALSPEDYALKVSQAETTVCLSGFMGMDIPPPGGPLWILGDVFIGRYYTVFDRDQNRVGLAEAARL
The assay can be described thus: Tested for inhibition of Cathepsin D from bovine was determined at 10e-5 M.

The target of assay [2] is Pepsin A (Sus scrofa) (UniProt P00791). The assay can be described thus: In vitro inhibitory activity against porcine pepsin was determined at 10e-5 M.
Sequence of Pepsin A (Sus scrofa) (P00791 60-385 limits assumed): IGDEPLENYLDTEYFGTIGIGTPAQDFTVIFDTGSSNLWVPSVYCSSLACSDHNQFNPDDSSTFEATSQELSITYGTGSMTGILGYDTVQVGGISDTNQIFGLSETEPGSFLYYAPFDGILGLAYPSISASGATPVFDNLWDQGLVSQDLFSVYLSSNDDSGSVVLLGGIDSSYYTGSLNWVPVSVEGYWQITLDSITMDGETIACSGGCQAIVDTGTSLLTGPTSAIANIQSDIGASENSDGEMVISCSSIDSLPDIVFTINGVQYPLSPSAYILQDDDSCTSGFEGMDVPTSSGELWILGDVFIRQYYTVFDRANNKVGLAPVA
The target is the same in assay [3]. Briefly: Inhibitory activity against Porcine pepsin at a concentration of 10e-5 M.
Assay [4] concerns the target T2, Cathepsin D (Bos taurus). Briefly: Tested for inhibition of Cathepsin D from bovine at a concentration of 10e-5 M.
For a further assay, the target named is T3, Renin (Homo sapiens) (UniProt P00797).
T3 sequence (whole entry): T1 sequence (P00797 whole entry)
Briefly: The compound was tested in vitro for inhibition of purified human renal renin at pH 6 and a concentration of 10e-6 M. The gist of the method:
as §1

As to `COP(=O)(C[C@H](O)[C@H](CC1CCCCC1)NC(=O)[C@H](Cc1c[nH]cn1)NC(=O)[C@H](Cc1ccccc1)NC(=O)OC(C)(C)C)OC`, the IC50 (usually the concentration at which inhibition is half-maximal) against Renin was found to be 39 nM.
On the same count and under the same terms, to `CC(C)OP(=O)(C[C@H](O)[C@H](CC1CCCCC1)NC(=O)[C@H](Cc1c[nH]cn1)NC(=O)[C@H](Cc1ccccc1)NC(=O)OC(C)(C)C)OC(C)C` belongs 1500 nM.
The compound `COP(=O)(C[C@H](O)[C@H](CC1CCCCC1)NC(=O)[C@H](CC(C)C)NC(=O)[C@H](Cc1ccccc1)NC(=O)OC(C)(C)C)OC` came in with an IC50 on Renin of 20 nM. For the same compound, the inhibition (in general, how much of the control response was suppressed) against Cathepsin D (Bos taurus) [1] turned out to be 86%; at Pepsin A (Sus scrofa) [2], 21%.
For `COP(=O)(CC(O)[C@H](Cc1ccccc1)NC(=O)[C@H](C)NC(=O)C(Cc1ccccc1)NC(=O)OC(C)(C)C)OC` (stereo partly specified), the concentration for half-maximal inhibition (IC50) against Renin amounted to 15000 nM.
For the compound `COP(=O)(C[C@H](O)[C@H](Cc1ccccc1)NC(=O)[C@H](Cc1c[nH]cn1)NC(=O)[C@H](Cc1ccccc1)NC(=O)OC(C)(C)C)OC`, half-maximal inhibition against Renin (IC50) required 1500 nM.
At Renin, `COP(=O)(C[C@H](O)[C@H](CC1CCCCC1)NC(=O)[C@H](Cc1c[nH]cn1)NC(=O)[C@H](Cc1ccccc1)NC(=O)CC(C)(C)C)OC` yielded an IC50 of 47 nM. Also, the results for the inhibition on Cathepsin D (Bos taurus) [1] and against Pepsin A (Sus scrofa) [2] were 6% and 3%, respectively.
Regarding `COP(=O)(O)C[C@H](O)[C@H](CC1CCCCC1)NC(=O)[C@H](CC(C)C)NC(=O)[C@H](Cc1ccccc1)NC(=O)OC(C)(C)C`, the IC50 against Renin was determined as 350 nM.
`CCOP(=O)(C[C@H](O)[C@H](CC1CCCCC1)NC(=O)[C@H](Cc1c[nH]cn1)NC(=O)[C@H](Cc1ccccc1)NC(=O)OC(C)(C)C)OCC`: the inhibition against Pepsin A (Sus scrofa) [3] and at Cathepsin D (Bos taurus) [4] was 0% in each case. For the same compound, on Renin, the IC50 was determined as 72 nM.
`CCCCOP(=O)(C[C@H](O)[C@H](CC1CCCCC1)NC(=O)[C@H](Cc1c[nH]cn1)NC(=O)[C@H](Cc1ccccc1)NC(=O)OC(C)(C)C)OCCCC` yielded an IC50 against Renin of 400 nM.
Same read-out and setting: to `COP(=O)(C[C@H](O)[C@H](CC(C)C)NC(=O)[C@H](Cc1c[nH]cn1)NC(=O)[C@H](Cc1ccccc1)NC(=O)OC(C)(C)C)OC` belongs 5100 nM; to `COP(=O)(C[C@@H](O)[C@H](CC1CCCCC1)NC(=O)[C@H](Cc1c[nH]cn1)NC(=O)[C@H](Cc1ccccc1)NC(=O)OC(C)(C)C)OC`, 90 nM.
`CC(C)(C)OC(=O)N[C@@H](Cc1ccccc1)C(=O)N[C@@H](Cc1c[nH]cn1)C(=O)N[C@@H](CC1CCCCC1)[C@@H](O)CP1(=O)OCCCO1` returned an IC50 against Renin of 80 nM. For the same compound, the values for the inhibition at Cathepsin D (Bos taurus) [1] and against Pepsin A (Sus scrofa) [2] were 0% and 2%, respectively.
For `CCOC(=O)N[C@@H](Cc1ccccc1)C(=O)N[C@@H](Cc1c[nH]cn1)C(=O)N[C@@H](CC1CCCCC1)[C@@H](O)CP(=O)(OC)OC`, in that order: 50 nM, 0% and 4%.
Compound `CC(C)(C)OC(=O)N[C@@H](Cc1ccccc1)C(=O)N[C@@H](Cc1c[nH]cn1)C(=O)N[C@@H](CC1CCCCC1)[C@@H](O)CP(C)(C)=O` (stereo in doubt; 24) came in with an inhibition against Renin (Homo sapiens) of 49%.
The compound `COP(=O)(C[C@@H](O)[C@H](Cc1ccccc1)NC(=O)[C@H](Cc1c[nH]cn1)NC(=O)[C@H](Cc1ccccc1)NC(=O)OC(C)(C)C)OC` yielded a 50% inhibitory concentration (IC50) against Renin of 4000 nM.
In the case of `CC(C)(C)OC(=O)N[C@@H](Cc1ccccc1)C(=O)N[C@@H](Cc1c[nH]cn1)C(=O)N[C@@H](CC1CCCCC1)[C@@H](O)CP(C)(C)=O` (stereo in doubt; 23), the inhibition against Renin (Homo sapiens) was determined as 24%.
